{
  "source": "paper PMC2849840",
  "about": "(Molecular pharmaceutics, 2010)",
  "key": {"MDCK-MDR1 cells [1]": {"system": "MDCK-MDR1 cells", "experiment": "Uptake of radiolabelled substrates into MDCK-MDR1 cells in DPBS with HEPES"}, "[2]": {"system": "ATP production in MDCK-MDR1 cells", "experiment": "ATP assay", "type": "cell-based", "conditions": "20 mM HEPES in culture medium", "summary_of_the_method": "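MDCK-MDR1 cells grown in DMEM with 10% heat-inactivated calf serum at 37 °C, 5% CO2, in 96-well plates for 6–7 days to full confluence, in medium without HEPES (Set 1) or with 20 mM HEPES (Set 2). Cells lysed for […]; ATP in lysate read by luminescence kit, with protein measured by Bradford. At least triplicate; mean ± SD.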"}, "MDCK-MDR1 cells [3]": {"system": "MDCK-MDR1 cells"}, "[4]": {"experiment": "Bidirectional transepithelial transport of [3H]lopinavir across MDCK-MDR1 cells", "type": "in vitro ADME", "conditions": "dog, MDCK-MDR1, 37 °C; for Papp A→B at 0.5 μCi/mL: MDCK-MDR1, pH 7.4, PappA-B; for Papp B→A at 0.5 μCi/mL: MDCK-MDR1, pH 7.4, PappB-A"}, "MDCK-MDR1 cells [5]": {"system": "MDCK-MDR1 cells", "type": "in vitro ADME"}},
  "data": [
    {"smiles": "N[C@@H](Cc1ccccc1)C(=O)O", "note": "[phenylalanine]", "values": [
      {"measurement": "change of uptake in the presence of HEPES", "setting": "MDCK-MDR1 cells [1]; 15 and 25 mM HEPES", "value": "no significant change"}
    ]},
    {"smiles": "O=S(=O)(O)CCN1CCN(CCO)CC1", "note": "[HEPES, 4-(2-hydroxyethyl)-1-piperazineethanesulfonic acid]", "values": [
      {"measurement": "elevation of ATP production, Set 2 compared to Set 1", "setting": "[2]", "value": 70, "unit": "%"}
    ]},
    {"smiles": "N[C@@H](CCC(=O)O)C(=O)O", "note": "[glutamic acid]", "values": [
      {"measurement": "elevation of uptake over the control", "setting": "MDCK-MDR1 cells [1]; 15 mM HEPES", "value": "about 30%"},
      {"measurement": "elevation of uptake over the control", "setting": "MDCK-MDR1 cells [1]; 25 mM HEPES", "value": "~45", "unit": "%"}
    ]},
    {"smiles": "CC(C)c1nc(CN(C)C(=O)N[C@H](C(=O)N[C@@H](Cc2ccccc2)C[C@H](O)[C@H](Cc2ccccc2)NC(=O)OCc2cncs2)C(C)C)cs1", "note": "[ritonavir]", "values": [
      {"measurement": "accumulation into cells versus control (0 mM HEPES)", "setting": "MDCK-MDR1 cells [3]", "value": "significant reduction"}
    ]},
    {"smiles": "Cc1cccc(C)c1OCC(=O)N[C@@H](Cc1ccccc1)[C@@H](O)C[C@H](Cc1ccccc1)NC(=O)[C@H](C(C)C)N1CCCNC1=O", "note": "[lopinavir]", "values": [
      {"measurement": "Papp A→B at 0.5 μCi/mL", "setting": "[4]; 25 mM HEPES in DPBS", "value": "22.8 ± 1.03", "unit": "×10⁻⁶ cm/s"},
      {"measurement": "Papp A→B at 0.5 μCi/mL", "setting": "[4]; Control (0 mM HEPES) in DPBS", "value": "30.2 ± 2.56", "unit": "×10⁻⁶ cm/s"},
      {"measurement": "Papp B→A at 0.5 μCi/mL", "setting": "[4]; 25 mM HEPES in DPBS", "value": "165 ± 11.1", "unit": "×10⁻⁶ cm/s"},
      {"measurement": "Papp B→A at 0.5 μCi/mL", "setting": "[4]; Control (0 mM HEPES) in DPBS", "value": "148 ± 7.92", "unit": "×10⁻⁶ cm/s"},
      {"measurement": "accumulation by Set 2 cells compared with Set 1 cells", "setting": "MDCK-MDR1 cells [5]; Set 2 grown with 20 mM HEPES, Set 1 without, 0, 15, 25 mM HEPES in DPBS", "value": "significantly less"},
      {"measurement": "accumulation by Set 2 cells compared to Set 1 cells", "setting": "MDCK-MDR1 cells [5]; in the presence of 1 μM or 2 μM unlabelled lopinavir, DPBS with 25 mM HEPES", "value": "higher accumulation"},
      {"measurement": "elevation of accumulation, Set 2 versus Set 1 cells", "setting": "MDCK-MDR1 cells [5]; in the presence of 5 μM unlabelled lopinavir, DPBS with 25 mM HEPES", "value": "not statistically different"},
      {"measurement": "accumulation into cells versus control (0 mM HEPES)", "setting": "MDCK-MDR1 cells [3]", "value": "significant reduction"}
    ]}
  ]
}
